Results: ChEMBL document CHEMBL1124631, “3-(aminoalkyl)-1,2,3,4-tetrahydro-5H-[1]benzopyrano[3,4-c] pyridin-5-ones as potential anticholinergic bronchodilators” (1989)

Legend:
Canis familiaris [1] = species: Canis familiaris; experiment: Pulmonary selectivity measured as the ratio of salivation and bronchospasm; format: functional, Canis lupus familiaris, Bronchiole
In short: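 Pilocarpine-infused dog model measuring pulmonary resistance and salivary output under cumulative iv doses (1–10,000 μg/kg). ID50 for each response by log dose–response linear regression. Selectivity = ID50 for salivation inhibition divided by ID50 for bronchospasm inhibition. Most compounds tested in one dog.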

Canis familiaris [2] = species: Canis familiaris; experiment: Inhibition of dog salivation by 50% of control value.; format: functional; settings: Canis lupus familiaris; read-out: ID50 (the source's name)
In short: (§1)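 Dogs with femoral vein cannulated; respiratory rate, heart rate and arterial pressure monitored. Bunolol 0.5 mg/kg iv given 30 min before pilocarpine nitrate infusion (0.2 mg/kg/h) to induce bronchospasm and salivation. Saliva collected from catheterized Wharton's duct every 5 min. Cumulative iv doses 1–10,000 μg/kg given every 5 min. ID50 by linear regression of log cumulative dose vs % inhibition. Mostly one dog per compound.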

Cavia porcellus = experiment: Methacholine challenge test was performed on guinea pigs by administration of compound at 25 mg/kg perorally; format: functional; settings: route oral
In short: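 Hartley guinea pigs, six per treatment, dosed orally at 25 mg/kg 15 min before challenge. Exposed for 10 min to 0.1% methacholine chloride aerosol from two nebulizers in a closed chamber, air pressure 10 lb/in.². Time from aerosol onset to collapse recorded and averaged ± S.E.M. Non-collapsing animals removed at 10 min and scored 10.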

Canis familiaris [3] = species: Canis familiaris; experiment: Compound dose for inhibiting dog cholinergic bronchoconstriction by 50% of control value.; format: functional; settings: Canis lupus familiaris, Lung; read-out: ID50 (the source's name); in short: as §1

Row | SMILES | Ratio (Canis familiaris [1]) | ED50 (Canis familiaris [2]) [mg/kg] | Collapse time (Cavia porcellus) [min] | ED50 (Canis familiaris [3]) [mg/kg]
1 | COc1cc2oc(=O)c3c(c2cc1OC)CCN(CCN1CC2CCC1CC2)C3 | 1 | 0.14 | 7.6 | 0.137
2 | COc1ccc2c3c(c(=O)oc2c1)CN(CCN1CC2CCC1CC2)CC3 | 1.6 | 0.102 | 10 | 0.063
3 | Cc1cc2oc(=O)c3c(c2cc1C)CCN(CC(C)N1CCCCC1)C3 (configuration not stated) | 3.9 | 1.16 | 7.7 | 0.3
4 | CCOc1cc2oc(=O)c3c(c2cc1OCC)CCN(CC(C)N1CCCCC1)C3 (configuration not stated) | 1.5 | 0.194 | 10 | 0.126
5 | COc1cc2oc(=O)c3c(c2cc1OC)CCN(CCN1CC2CCCC(C2)C1)C3 | – | – | 6.6 | 0.119
6 | CCN(C)C(C)CN1CCc2c(c(=O)oc3cc(OC)c(OC)cc23)C1 (configuration not stated) | 0.82 | 0.111 | 6 | 0.135
7 | CCCN(CC)C(C)CN1CCc2c(c(=O)oc3cc(OC)ccc23)C1 (configuration not stated) | 0.47 | 0.027 | 10 | 0.058
8 | COc1ccc2c3c(c(=O)oc2c1)CN(CCN1CC2CCCC(C2)C1)CC3 | 0.15 | 0.154 | 7.3 | 1.03
9 | COc1ccc2c3c(c(=O)oc2c1)CN(CCN1CC2CCC(CC2)C1)CC3 | 3 | 0.104 | 6 | 0.035
10 | COc1cc2oc(=O)c3c(c2cc1OC)CCN(CC(C)N1CCOCC1)C3 (configuration not stated) | – | – | 10 | –
11 | CCCN(C)C(C)CN1CCc2c(c(=O)oc3cc(OC)ccc23)C1 (configuration not stated) | 1.2 | 0.084 | 10 | 0.073
12 | COc1cc2oc(=O)c3c(c2cc1OC)CCN(CCN1CCCCCC1)C3 | – | – | 4 | –
13 | COc1cc2oc(=O)c3c(c2cc1OC)CCN(CCN1CCCCC1)C3 | – | – | 4.9 | –
14 | Cc1cc2oc(=O)c3c(c2cc1C)CCN(CCN1CC2CCC(CC2)C1)C3 | 0.6 | 0.223 | 5.1 | 0.372
15 | O=c1oc2ccccc2c2c1CN(CCN1CC3CCC(CC3)C1)CC2 | 0.08 | 0.068 | 5.2 | 0.849
16 | COc1ccc2c3c(c(=O)oc2c1)CN(CCN1CCOCC1)CC3 | 0.63 | 0.714 | 6.1 | 1.14
17 | CCOc1cc2oc(=O)c3c(c2cc1OCC)CCN(CCN1CC2CCC(CC2)C1)C3 | 0.79 | 0.21 | 6.3 | 0.267
18 | COc1ccc2c3c(c(=O)oc2c1)CN(CCN(C)C)CC3 | – | – | 1.9 | –
19 | Cc1ccc2c3c(c(=O)oc2c1)CN(CC(C)N(C)C)CC3 (configuration not stated) | 3.7 | – | 10 | –
20 | CCNC(C)CN1CCc2c(c(=O)oc3cc(OC)c(OC)cc23)C1 (configuration not stated) | – | – | 1.7 | –
21 | CCCN(CC)C(C)CN1CCc2c(c(=O)oc3cc(OC)c(OC)cc23)C1 (configuration not stated) | – | – | 3.7 | –
22 | Cc1ccc2c3c(c(=O)oc2c1)CN(CC(C)N1CCCC1)CC3 (configuration not stated) | 2.3 | 0.226 | 8.7 | 0.1
23 | COc1ccc2c3c(c(=O)oc2c1)CN(CCN1CCCC1)CC3 | 3 | 0.735 | 9.1 | 0.246
24 | CCN(C)C(C)CN1CCc2c(c(=O)oc3cc(C)ccc23)C1 (configuration not stated) | 2.2 | – | 8.8 | –
25 | CCN(C)C(C)CN1CCc2c(c(=O)oc3cc(OC)ccc23)C1 (configuration not stated) | 1.5 | 0.023 | 9.1 | 0.015
26 | COc1cc2oc(=O)c3c(c2cc1OC)CCN(CC(C)N1CCCC1)C3 (configuration not stated) | 1.4 | 0.023 | 10 | 0.017
27 | COc1cc2oc(=O)c3c(c2cc1OC)CCN(CCN1CC2CCC(CC2)C1)C3 | 4.7 | 0.53 | 5 | 0.113
28 | COc1cc2oc(=O)c3c(c2cc1OC)CCN(CC(C)N1CCCCCC1)C3 (configuration not stated) | – | – | 1.7 | –
29 | CCNC(C)CN1CCc2c(c(=O)oc3ccccc23)C1 (configuration not stated) | 5.9 | – | 10 | –
